The text below walks through data of ChEMBL document CHEMBL4513216, “Probing the Open Global Health Chemical Diversity Library for Multistage-Active Starting Points for Next-Generation Antimalarials” (ACS Infect Dis, 2020).

The data set is described as follows: Toxicity liver stage against HepG2, at 10uM. The data set is classed as cell-based. More on the design: test concentration 10 uM, cell line HepG2-A16-CD81EGFP. To be noted: human, HepG2-A16-CD81EGFP cells; read-out: INHIBITION
Put shortly:
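Uninfected HepG2-A16-CD81EGFP cells, 3 × 10^3 per well, 1536-well, plated on prespotted compound at 10 μM final, parasite-free screening media added to match infected plates; puromycin 10 μM positive, DMSO 0.5% negative; run in parallel with 48 h PbLuc assay at 37 °C, 5% CO2; viability by CellTiter-Glo luminescence, normalized to controls.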
On to `O=C(NC1CCCN(c2ccccc2Cl)C1)c1c[nH]nn1` (stereo unspecified), for which the cytotoxicity at 10 µM is -1.58%.
As for `CN(C)c1cc(N2CCN(c3ccccn3)CC2)ncn1`, the cytotoxicity at 10 µM was -2.71%.
On to `CNS(=O)(=O)c1cccc(C(C)NCc2ccccc2OC)c1` (stereo unspecified), for which the cytotoxicity at 10 µM is -2.59%.
Next, `Cc1nc(C)n(C2CCCN(C(=O)c3ccc4[nH]nnc4c3)C2)n1` (stereo unspecified): -13.9%; `COc1ncccc1CN1CCc2[nH]nc(C(=O)N3CCCC3C)c2C1` (stereo unspecified): -4.4%.
As to `C1CC(CO[C@@H]2CC[C@H]3[C@H]2OCCN3CC2CC2)CCO1`, the cytotoxicity at 10 µM turned out to be 11.4%.
Then `CC(=O)N1CCCN(C(=O)NCCCn2cncn2)CC1`, with -10.1%; and `Cc1cc(CCC2CN(CC3(O)CCCCC3)CCO2)ncn1` (stereo unspecified), with 2.97%.
Turning to `CC(=O)Nc1cccc2c1ccn2CC(=O)NC(C)C`, the cytotoxicity at 10 µM is -7.79%.
For the compound `O=C(NCCN1CCOCC1)c1nc2ccccc2c(=O)[nH]1`, the cytotoxicity at 10 µM was 11.3%.
`O=C(CS(=O)(=O)C1CCCC1)NC1CCCc2cc(OC(F)F)ccc21` (stereo unspecified): the cytotoxicity at 10 µM worked out at 4.84%.
Then `COc1ccc(C)cc1CN1CCCC1Cn1nc(C)nc1C` (stereo unspecified), with 6.57%.
Next, `Cc1noc(C)c1CN1CCn2cc(CN3CCCCC3)nc2C1`: 8.95%; `CN(C)C1CCN(C(=O)NCc2ccccc2Cn2cncn2)CC1`: -8.15%.
For `CN1CC(=O)N(c2cccc(F)c2)CC12CCN(Cc1ccccn1)C2` (stereo unspecified), the cytotoxicity at 10 µM stood at 2.49%.
On to `COc1cc(C(=O)N2CCCS2(=O)=O)ccc1OC(C)C`, for which the cytotoxicity at 10 µM is -17.6%.
Turning to `CO[C@@H]1CN(c2ccccc2)S(=O)(=O)[C@@]12CCNC2`, the cytotoxicity at 10 µM is -2.64%.
Next, `CCC1(CC)C(=O)NC(=O)N/C1=N/c1cccc(OC)c1`: -51.8%.
Then `Cn1nc2c(cc1=O)CN(Cc1coc(-c3ccc(F)cc3)n1)CC2`, with -11.5%; and `COc1ccccc1CN(C)C(=O)NCc1c(C)cc(C)[nH]c1=O`, with -4.98%; and `c1cnc(N2CCCC3(COCCN(CC4CC4)C3)C2)nc1` (stereo unspecified), with 3.22%.
Then `O=C(c1cc2ccccc2[nH]c1=O)N1CCC2(CCCNC2)C1` (stereo unspecified), with -4.66%.
Consider `O=C(CCc1ccccc1)N1CC(n2cncn2)C1`, for which the cytotoxicity at 10 µM is -15.7%.
On to `NC(=O)CSc1ccccc1NC(=O)CC1C=CCC1` (stereo unspecified), for which the cytotoxicity at 10 µM is -131%.
On to `Cc1c(F)cccc1S(=O)(=O)Nc1noc(C(C)C)n1`, for which the cytotoxicity at 10 µM is 7.21%.
Take `CC(C)C(=O)N1CCC(CNc2nc(C(C)C)nc3c2cnn3C)CC1`: the cytotoxicity at 10 µM is -4.25%.
Regarding `COCC[C@]1(O)CCN(C(=O)C2CCN(C3CCCC3)CC2)C[C@H]1C`, the cytotoxicity at 10 µM was -0.292%.
Next, `N#CCSCCCN1CCC(C(=O)N2CCCCCC2)CC1`: 5.37%.
Then `CCOc1ncccc1CNC(=O)N1CCCC1c1cc(C)no1` (stereo unspecified), with 23.7%.
Take `Cc1ccc2c(n1)N(CCn1cccn1)CCN(C(=O)CC1CC1)C2`: the cytotoxicity at 10 µM was -5.58%.
`CC(C)C(Sc1nnnn1C1CC1)C(=O)NCc1cccnc1` (stereo unspecified): the cytotoxicity at 10 µM is -0.267%.
Then `Cc1ncc(CNC2CC(=O)N(CCc3cccc(Cl)c3)C2)n1C` (stereo unspecified), with -133%; and `Cc1cn2c(n1)CCC(NC(=O)CCn1ccnn1)C2` (stereo unspecified), with -2.53%.
Consider `COc1ccc(Cl)cc1NCC(=O)N(Cc1ccccn1)C1CC1`, for which the cytotoxicity at 10 µM was determined as 8.13%.
Next, `COCCN(Cc1ccoc1)S(=O)(=O)c1ccc(OC)c(Cl)c1`: 6.27%; `CC(C)c1nc(CN(C)C2CCN(CCS(C)(=O)=O)C2)no1` (stereo unspecified): -13.4%; `OCC1(NCc2cnc(-c3cccs3)s2)CCOCC1`: -1.99%.
Consider `O[C@@H]1CN(CC2CC2)CC[C@H]1N1CCN(c2ccccc2F)CC1`, for which the cytotoxicity at 10 µM was -50.3%.
Turning to `O=C(Nc1cccnc1)c1noc2c1CN(S(=O)(=O)C1CC1)CC2`, the cytotoxicity at 10 µM was determined as 7.06%.
Then `O=C1CN(Cc2cn(CC3CCN(C4CCSCC4)CC3)nn2)CCN1`, with -48.2%; and `Cc1ccnn1CCC(=O)N1CCCC1c1cc2cccnc2[nH]1` (stereo unspecified), with 9.17%; and `COc1ccc(C2CC(=O)Nc3c2cnn3C)cc1` (stereo unspecified), with 22%.
Then `O=C(NC1CC1)C1CCCN(c2cc(-n3cncn3)ncn2)C1` (stereo unspecified), with 10.1%; and `CC1COCCN1c1ncnc2sccc12` (stereo unspecified), with 14.1%.
Then `C[C@H]1CN2C[C@H](O)CC2CN1Cc1ccncc1` (stereo partly specified), with -3.02%; and `OCC1CCCN1c1cc(N2CCc3ccccc3C2)ncn1` (stereo unspecified), with 2.53%; and `CSCC(C)(O)CNS(=O)(=O)Cc1ccc(F)cc1` (stereo unspecified), with -1.12%.
In the case of `Cc1ncsc1CN1C[C@@H]2COC[C@]2(C(=O)NCC2CC2)C1`, the cytotoxicity at 10 µM worked out at 5.38%.
`CCc1nc(N2CCC3(CC2)CC(=O)N(Cc2ccc(Cl)cc2)C3)no1`: the cytotoxicity at 10 µM amounted to 4.48%.
Turning to `CC(C)C(=O)N1CCN(Cc2csc(-c3ccccn3)n2)CC1`, the cytotoxicity at 10 µM was -5.71%.
As to `COc1ccccc1CN1CC[C@H]2C[C@H](C(=O)N3CCCC3)O[C@H]2C1`, the cytotoxicity at 10 µM was -2.24%.
Turning to `O=C(O)c1cnc(N2CC[C@H](N3CCOCC3)[C@H](CCCO)C2)c(Cl)c1`, the cytotoxicity at 10 µM came out at 4.6%.
Next, `Cc1ccc(CN2CCC3(CC2)C(=O)N(CC(C)C)CCN3C)o1`: -0.508%; `CC(C)(Oc1ccc(C(N)=O)cc1)C(=O)N(CCC#N)C1CC1`: 1.58%; `Cc1ccccc1CN1CCC(CNc2ncnc3c2CCNCC3)C1` (stereo unspecified): -7.13%.
In the case of `CC(C)c1nc(CNC2CCCN(c3cccnn3)C2)no1` (stereo unspecified), the cytotoxicity at 10 µM turned out to be 7.68%.
Then `COC(=O)CNC(=O)c1nc(-c2ccccc2OC)c2cnccn12`, with 8.6%; and `COCC(=O)N1CC[C@@H]2O[C@H](COCc3csc(C)n3)CC[C@@H]21`, with -85.8%; and `Cc1nn(C)c2c(N3CCCC3)nc(C3CC3)nc12`, with 0.12%.
Then `Cn1ccnc1CN1CCC2(CC1)CC(N1CCCC1)c1ccccc12` (stereo unspecified), with 7.24%.
Then `Cc1cc(C(F)(F)F)nc(N(C)Cc2c(C)noc2C)n1`, with -13.2%; and `O=C1CN(C(=O)C2CCOC2)CCN1Cc1ccc(Cl)cc1` (stereo unspecified), with -150%; and `CCN(CC1CCCO1)C(=O)Nc1cccc(Cl)c1OC` (stereo unspecified), with -21.4%.
For `CC(C)c1cc(N2CCC3(CCN(C)C3)C2)ncn1` (stereo unspecified), the cytotoxicity at 10 µM was -11.8%.
Regarding `CCCSCC(=O)N1C[C@H]2CC[C@@H](C1)N(Cc1ccccn1)C2=O`, the cytotoxicity at 10 µM was determined as 3.32%.
Take `Cc1ccc(C)n1-c1ccsc1C(=O)NCC(=O)N1CCCC1`: the cytotoxicity at 10 µM was -143%.
Next, `CC(=O)N1CC(=O)N(c2cnn(C)c2)CC12CCN(Cc1cccs1)C2` (stereo unspecified): 2.26%.
Next, `CC(C)c1cc(CN(C)C(=O)C(C)N2CCc3ccccc3C2)no1` (stereo unspecified): 4.24%.
Regarding `O=C(c1cc(C2CC2)on1)N1CCCC(n2cncn2)C1` (stereo unspecified), the cytotoxicity at 10 µM was -14%.
Take `Cc1ccc(Cl)c(NC(=O)NC2(C)CCOC2)c1` (stereo unspecified): the cytotoxicity at 10 µM is -46.7%.
In the case of `Cc1ncc(CN)c(-c2cn(C)c3ccccc23)n1`, the cytotoxicity at 10 µM was 2.97%.
Consider `CCN(CC)C(=O)CSc1nnc(CCNC(=O)OC(C)(C)C)o1`, for which the cytotoxicity at 10 µM amounted to 12%.
For the compound `CCN1C(=O)C2(CCOCC2)c2cc(NC(=O)c3cc(C)n[nH]3)ccc21`, the cytotoxicity at 10 µM is -2.49%.
Regarding `Cc1ccc(-c2ncc(C(=O)NS(C)(=O)=O)s2)c(C)c1`, the cytotoxicity at 10 µM is -8.91%.
Turning to `CCc1ccc(S(=O)(=O)N2CC[C@@](O)(CCOC)[C@H](C)C2)cc1`, the cytotoxicity at 10 µM turned out to be 6.8%.
On to `CCN(CC)CCNC(=O)CCc1c(C)nn(-c2ccc(Cl)cc2)c1C`, for which the cytotoxicity at 10 µM is -5.93%.
Then `CN1CCC2(COCc3cnc(-c4ccccc4)nc32)C1` (stereo unspecified), with -1.5%.
Then `Oc1nc(C2CCN(Cc3ccccn3)CC2)cc2ccccc12`, with 11.8%; and `COc1ccc(CC(=O)N2CCCC2Cn2cccn2)cc1F` (stereo unspecified), with -0.587%.
Next, `CCN1CCN(C(=O)c2cc(NC(=O)c3ccccc3)n(C)n2)CC1`: 8.91%; `O=C(NCc1cccnc1N1CCCCC1)c1ccc2c(c1)OCO2`: -3.76%; `O=C(NCC1CC1)C1CN(C(=O)c2ccco2)CC12CCOCC2` (stereo unspecified): 6.61%.
In the case of `CN(C)C[C@]12COC[C@H]1CN(Cc1ccccn1)C2`, the cytotoxicity at 10 µM came out at 5.89%.
Then `Cc1cccc(CN2CC[C@@H]3[C@@H](CO[C@H]3CNc3ncccn3)C2)n1`, with -5.55%.
Then `COCC(=O)N1CC[C@H]2C[C@@H](c3nnc(C4CC4)o3)O[C@@H]2C1`, with -6.77%.
Then `CC(=O)N1CCCN(CCCc2ccccc2)CC1`, with -9.28%; and `CN(Cc1ncc[nH]1)CC1CCOc2ccccc2C1` (stereo unspecified), with -1.93%; and `CNC(=O)c1ccnc(N2CCCC(COc3cccc(C)c3)C2)c1` (stereo unspecified), with 7.68%.
On to `CCC(=O)NCC(=O)NC(C)c1ccc(OCCC(C)C)cc1` (stereo unspecified), for which the cytotoxicity at 10 µM stood at 7.89%.
On to `CC(C)CC(NC(=O)CSCC(N)=O)c1cccs1` (stereo unspecified), for which the cytotoxicity at 10 µM is -0.431%.
Then `CC(=O)N[C@@H](C)C(=O)NCc1cccnc1Oc1ccccc1F`, with -3.53%; and `O=C(CN1CCOCC1)N1CCN(C2CCc3ccc(F)cc32)CC1` (stereo unspecified), with 6.24%; and `Cc1ccccc1[C@@H]1CN(CCCS(=O)(=O)N(C)C)C[C@H]1C(=O)O`, with -5.51%.
Then `Cn1cnc2c1CCN(CCCc1ccccc1)C2`, with -1.13%.
Regarding `CC(C)c1nccn1-c1cccc(C2CCCN(C3CCCC3)C2)n1` (stereo unspecified), the cytotoxicity at 10 µM came to 7.1%.
Then `O=C1CSC(c2ccncc2)c2c(n(C3CCOCC3)[nH]c2=O)N1` (stereo unspecified), with -19.4%.
